# Screens from PubChem BioAssay.
# An excerpt weighted towards active compounds, which were near 2.9% of everything screened.
# KLK7 zymogen act = proKLK7 (human) activation, primary screen | hit rate 0.9% among 370,000 | purified proKLK7, EDANS-DABCYL substrate fluorescence; 100% is mature enzyme control, 0% vehicle | AID 652039 | activation, % at 7 µM | P49862;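 active = activation above the mean of all tested compounds plus 3 SD, computed per campaign excluding outliers beyond control limits, cut at about 13% in these data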
# Tn6 DDE FP = disrupts Tn6 cyclic peptide binding to fibrin D-Dimer-E complex; Fibrin DD(E) TRITC-Tn6 fluorescence polarization displacement; P02675; AID 720509; hit rate 0.21% among 370,000; inhibition, % at 8.3 µM;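 active = inhibition above a per-campaign cutoff: mean of compounds within control limits plus 3 SD, cut at about 15% in these data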;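 note: 0% = median of all compound wells on the plate and 100% = blocking peptide control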
# CRFR2-BP antag = antagonists of CRF-binding protein/CRF-R2 receptor complex. HEK293 CRF-R2/CRF-BP, CRF-induced calcium fluorescence. inhibition, % at 11.8 µM. hit rate 0.59% among 350,000;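 active = inhibition of the ligand-induced calcium signal above about 50% at the single tested concentration, limit read from the data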
# DDE Tn7 FP inh = inhibitors of Tn7 peptide binding to human fibrin DD(E). P02675. FP displacement of FITC-Tn7 peptide from fibrin DD(E); 0% = median of compound wells per plate. inhibition, % at 8.3 µM. hit rate 0.13% among 370,000. AID 720508;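 active = inhibition above the mean of compounds falling within the control limits plus 3 SD of them, cut at about 14% in these data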;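 note: 0% = plate median of compound wells and 100% = 10 µM Aha-Tn7 peptide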
#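 Test system: human clot-derived fibrin DD(E) complex / Quantity: 2 µM final DD(E) protein / Incubation: 10 min plus 3 h, room temperature / Measured by: fluorescence polarization / Benchmarks: high control of 10 µM Aha-Tn7 peptide / Replicates: singlicate testing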
# NRP1-CendR mod = modulators of CendR peptide binding to human neuropilin-1 | FAM-RPARPAR peptide binding to NRP-1, fluorescence polarization | O14786 | hit rate 0.85% among 360,000 | AID 602438 | inhibition, % at 25 µM;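 active = inhibition or corrected inhibition above about 18%, plus a signal ratio from 0.5 to 1.5, limit read from the data, passing the limit was not always enough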
# CRFR2-BP ag = CRF-BP/CRF-R2 complex agonism | HEK293 CRF-R2/CRF-BP, calcium dye fluorescence (FLIPR); percent of saturating CRF peptide response | hit rate 0.46% among 350,000 | AID 588473 | activation, % at 13.2 µM;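 active = activation of at least 50%, plus an integration ratio under a set limit after plate pattern correction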;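 note: plate controls were neutral control wells without compound for no effect and CRF at EC100 for full effect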
# DDE Tn6 FP ctr = counter-screen hit for Tn6 peptide-fibrin DD(E) binding disruption | shares compounds with Tn6 DDE FP | TRITC-Tn6 fluorescence polarization displacement; 0% = median of compound wells, not DMSO | inhibition, % at 8.3 µM | hit rate 2% among 680;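 active = inhibition above the mean of test compounds lying between the control limits plus 3 SD of those, cut at about 14% in these data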;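 note: 0% = median of compound wells and 100% = wells with Aha-Tn7 blocking peptide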
# DDE Tn6 confirm = confirmation of inhibitors of Tn6 binding to human fibrin DD(E) | AID 720631 | FP displacement of TRITC-Tn6 peptide from DD(E); 0% = per-plate median of test wells | hit rate 10% among 680 | inhibition, % at 8.3 µM | shares compounds with Tn6 DDE FP;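 active = inhibition above the mean of compounds lying within the control limits plus 3 SD, cut at about 16% in these data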;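 note: 100% = high control wells holding a competing inhibitor peptide at 10 µM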
# Numbers without * were called inactive; nt = not tested or not shown; + = active, no number.
SMILES,KLK7 zymogen act,Tn6 DDE FP,CRFR2-BP antag,DDE Tn7 FP inh,NRP1-CendR mod,CRFR2-BP ag,DDE Tn6 FP ctr,DDE Tn6 confirm
CN(C(=O)C12CC3CC(CC(C3)C1)C2)C1(C)CCS(=O)(=O)C1 (stereo not drawn),0,15*,11,-3,6,-3,3,0
C[C@@H]1CN([C@H](C)CO)C(=O)c2cc(NC(=O)Nc3ccc(C(F)(F)F)cc3)ccc2O[C@H]1CN(C)S(=O)(=O)c1cccs1,0,54*,-1,2,-4,1,-2,9
Cc1nn(-c2ccccc2)c2sc(C(=O)NCCc3ccccc3)cc12,0,-7,nt,1,nt,nt,nt,nt
COC(=O)c1cc2c(c3c4ccccc4n(S(=O)(=O)c4ccc(OC)cc4)c13)C(=O)N(Cc1ccc(N(C)C)cc1)C2,0,-3,nt,2,nt,nt,nt,nt
COc1ccc(C(=O)NCc2ccc3c(c2)cc(C)n3C)cc1,-2,19*,-21,-2,13,47,6,-1
CCN(CC)c1ccc(/C=c2\sc3nc4ccccc4n3c2=O)c(O)c1,-43,18*,-153,4,-36,165*,1,8
Cc1ccc(S(=O)(=O)N2CCCC2C(=O)N2CCN(c3ccccc3)CC2)cc1C (stereo not drawn),0,4,nt,-9,nt,nt,nt,nt
CCOC(=O)C1=CCN(S(=O)(=O)c2ccc(Br)cc2)C1c1cccc(Cl)c1 (stereo not drawn),0,-4,nt,4,nt,nt,nt,nt
C[C@@H]1CN([C@@H](C)CO)C(=O)Cc2cc(NC(=O)Nc3ccc(C(F)(F)F)cc3)ccc2O[C@@H]1CN(C)S(=O)(=O)c1ccc(Cl)cc1,0,32*,-3,0,-1,3,0,12
Cc1cccc(C(=O)Nc2c(-c3ccccc3)nc3ncccn23)c1,9,1,nt,3,nt,nt,nt,nt
CCCCCCCCN1C(=O)[C@@H](CC(=O)NCCC(C)C)C[C@@]2(C(=O)OC)C1=C[C@H](C(C)(C)C)O[C@@H]2C,-1,16*,nt,-5,nt,nt,2,-4
CCCn1c(SCC(=O)Nc2ccc3c(c2)CCC3)n[nH]c1=O,0,6,13,3,6,0,nt,nt
Cc1ccc(O)c(NC(=O)CSc2n[nH]c(C)c2[N+](=O)[O-])c1,0,-1,-2,3,0,2,nt,nt
CCCCNC(=O)C1CCN(S(=O)(=O)c2ccc3c(c2)CC(C)N3C(=O)C2CC2)CC1 (stereo not drawn),1,103*,22,-5,1,-6,1,2
CCCCCCCCCCCNC(=O)c1ccoc1C,0,17*,-19,0,-8,0,9,3
Cc1ccc(S(=O)(=O)c2c(N)n(Cc3ccco3)c3nc4ccccc4nc23)cc1,-32,-3,-7,2,-48,33,nt,nt
CSc1ccc(S(=O)(=O)N2CC(=O)Nc3ccccc32)cc1,1,16*,-3,-6,-14,0,4,4
CN(C)c1ccc(C(CC(=O)O)NC(=O)c2ccc(Cl)cc2)cc1 (stereo not drawn),1,1,2,7,-8,-2,nt,nt
COc1ccc(OC)c(C(=O)NC(CC(N)=O)c2ccc(NCCN3CCCC3)c([N+](=O)[O-])c2)c1 (stereo not drawn),1,16*,-1,4,-9,0,4,-5
CC1CCCN(CCCNC(=O)c2ccc3c(c2)N(Cc2ccc(F)cc2)C(=O)c2ccccc2S3=O)C1 (stereo not drawn),0,2,-17,-1,5,8,nt,nt
O=C(COc1ccccc1Cl)NC(=S)Nc1ccccc1N1CCCC1,-1,16*,-21,8,-4,0,11,5
Cc1cc(C)n(CC(O)Cn2c(C)c(C)c3ccccc32)n1 (stereo not drawn),0,19*,22,3,-97,-4,-2,1
O=C(NN=Cc1cccc(OCc2ccccc2)c1)c1cc(-c2ccc(Cl)cc2)n[nH]1,2,22*,nt,-4,nt,nt,2,-1
O=C(COC(=O)c1ccco1)Nc1ccc([N+](=O)[O-])cc1Cl,0,-3,-3,-4,-6,-2,nt,nt
CC(COc1ccc(OC(F)(F)F)cc1)CN1CCC(C(O)(c2ccccc2)c2ccccc2)CC1 (stereo not drawn),1,22*,nt,2,nt,nt,8,8
SMILES,KLK7 zymogen act,Tn6 DDE FP,CRFR2-BP antag,DDE Tn7 FP inh,NRP1-CendR mod,CRFR2-BP ag,DDE Tn6 FP ctr,DDE Tn6 confirm
Cc1cc2cc(CNC(=S)Nc3ccc(OC(F)F)cc3)ccc2n1C,-1,20*,7,4,7,0,7,6
Cc1cc2cc(CNC(=O)COc3ccccc3)ccc2n1C,1,46*,15,3,11,2,4,9
Cc1ccc(Cn2c(=N)c(C(=O)NCC3CCCO3)cc3c(=O)n4ccccc4nc32)cc1 (stereo not drawn),-1,2,17,6,-34,-1,nt,nt
O=C(c1ccc(COc2ccccc2Br)o1)N1CCN(c2ccccn2)CC1,1,5,40,-5,-12,-1,nt,nt
CCOc1ccc(CC(=O)NCc2ccc3c(c2)cc(C)n3C)cc1,1,45*,-16,2,-11,2,3,0
CCOc1ccc(NC(=O)C(CC)NC(=O)c2ccccc2CO)cc1 (stereo not drawn),0,20*,12,1,-3,0,-3,-6
Cc1ccccc1-n1c(C)nnc1SCC(=O)N(C)C1CCS(=O)(=O)C1 (stereo not drawn),0,19*,-1,0,2,-1,-2,-5
COc1cc(-n2c(C)nc3cc(C(=O)N4CCN(C(C)=O)CC4)ccc32)cc(OC)c1OC,0,4,nt,2,nt,nt,nt,nt
Cc1cc2c(cc1S(=O)(=O)N1CCN(c3cccc(C)c3C)CC1)OCCN2C,-1,131*,29,-1,-3,2,8,67*
COc1cc(/C=C\C(=O)NCc2ccc3c(c2)cc(C)n3C)cc(OC)c1OC,0,22*,-8,-8,-11,20,10,5
Cc1ccc2nc(N3CCC(C(=O)O)CC3)nc(-c3ccccc3)c2c1,6,-3,-12,-4,-8,2,nt,nt
COc1ccc(OCC(=O)Nc2cc3c(cc2C(=O)O)OCCCO3)cc1,0,17*,7,7,7,0,5,1
N=c1c(C(=O)NC2CCCC2)cc2c(=O)n3ccccc3nc2n1CCN1CCOCC1,3,16*,6,-1,-12,0,0,-2
Cc1c(-c2ccccc2)c(=O)oc2ccc(O)cc12,3,2,0,4,-3,-2,nt,nt
CC(=O)Nc1ccc(C=NNc2ccc([N+](=O)[O-])cc2S(=O)(=O)Nc2ccccc2C(=O)O)cc1,-1,8,5,-2,-57,2,nt,nt
O=C(COC(=O)[C@H](Cc1ccccc1)NC(=O)c1cccs1)Nc1c(Cl)cccc1Cl,0,5,-38,-3,0,0,nt,nt
CC(=O)Nc1sc2c(c1-c1nc3ccccc3s1)CCCNC2,nt,1,nt,-1,nt,nt,nt,nt
CC1CCCN(CCCNC(=O)c2ccc3c(c2)N(Cc2cccc(Cl)c2)C(=O)c2ccccc2S3=O)C1 (stereo not drawn),0,16*,-23,5,7,3,-2,-5
